Source: ChEMBL document CHEMBL1147157, “Virtual screening for novel openers of pancreatic K(ATP) channels” (J Med Chem, 2007)

Legend:
[1] = target: Sulfonylurea receptor 1, Kir6.2 (Homo sapiens) (UniProt Q14654+Q09428); experiment: Activity at Kir6.2/SUR1 KATP channels expressed in HEK293 cells assessed as repolarization of tolbutamide-induced membrane depolarization relative to BPDZ73; format: cell-based
How it was run: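 HEK 293 cells stably expressing human Kir6.2/SUR1, seeded on poly(lysine)-coated plates, cultured 2 days. Membrane-potential fluorescent dye (ex 490/em 550 nm) in loading buffer/HBSS with 10 µM tolbutamide, 34 °C; fluorescence read before and 5-10 min after compound.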

[2] = target: Sulfonylurea receptor 1, Kir6.2 (Homo sapiens, UniProt Q09428+Q14654); experiment: Activity at Kir6.2/SUR1 KATP channels expressed in HEK293 cells assessed as repolarization of tolbutamide-induced membrane depolarization; format: cell-based
[3] = Inhibition of insulin release from rat INS-1E cells

Sulfonylurea receptor 1, Kir6.2, sequence (Q14654 whole entry): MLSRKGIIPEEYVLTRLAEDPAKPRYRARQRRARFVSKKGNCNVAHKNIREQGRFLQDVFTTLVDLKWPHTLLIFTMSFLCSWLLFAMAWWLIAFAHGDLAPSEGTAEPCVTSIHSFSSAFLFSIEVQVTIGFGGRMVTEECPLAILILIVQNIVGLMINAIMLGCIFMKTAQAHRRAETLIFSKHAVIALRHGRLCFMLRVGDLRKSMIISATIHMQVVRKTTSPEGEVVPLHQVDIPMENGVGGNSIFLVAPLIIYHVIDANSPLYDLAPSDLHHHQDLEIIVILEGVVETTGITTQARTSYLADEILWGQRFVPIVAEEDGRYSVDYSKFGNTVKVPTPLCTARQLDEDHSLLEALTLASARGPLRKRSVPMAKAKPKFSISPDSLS
Sulfonylurea receptor 1, Kir6.2, sequence (Q09428 whole entry): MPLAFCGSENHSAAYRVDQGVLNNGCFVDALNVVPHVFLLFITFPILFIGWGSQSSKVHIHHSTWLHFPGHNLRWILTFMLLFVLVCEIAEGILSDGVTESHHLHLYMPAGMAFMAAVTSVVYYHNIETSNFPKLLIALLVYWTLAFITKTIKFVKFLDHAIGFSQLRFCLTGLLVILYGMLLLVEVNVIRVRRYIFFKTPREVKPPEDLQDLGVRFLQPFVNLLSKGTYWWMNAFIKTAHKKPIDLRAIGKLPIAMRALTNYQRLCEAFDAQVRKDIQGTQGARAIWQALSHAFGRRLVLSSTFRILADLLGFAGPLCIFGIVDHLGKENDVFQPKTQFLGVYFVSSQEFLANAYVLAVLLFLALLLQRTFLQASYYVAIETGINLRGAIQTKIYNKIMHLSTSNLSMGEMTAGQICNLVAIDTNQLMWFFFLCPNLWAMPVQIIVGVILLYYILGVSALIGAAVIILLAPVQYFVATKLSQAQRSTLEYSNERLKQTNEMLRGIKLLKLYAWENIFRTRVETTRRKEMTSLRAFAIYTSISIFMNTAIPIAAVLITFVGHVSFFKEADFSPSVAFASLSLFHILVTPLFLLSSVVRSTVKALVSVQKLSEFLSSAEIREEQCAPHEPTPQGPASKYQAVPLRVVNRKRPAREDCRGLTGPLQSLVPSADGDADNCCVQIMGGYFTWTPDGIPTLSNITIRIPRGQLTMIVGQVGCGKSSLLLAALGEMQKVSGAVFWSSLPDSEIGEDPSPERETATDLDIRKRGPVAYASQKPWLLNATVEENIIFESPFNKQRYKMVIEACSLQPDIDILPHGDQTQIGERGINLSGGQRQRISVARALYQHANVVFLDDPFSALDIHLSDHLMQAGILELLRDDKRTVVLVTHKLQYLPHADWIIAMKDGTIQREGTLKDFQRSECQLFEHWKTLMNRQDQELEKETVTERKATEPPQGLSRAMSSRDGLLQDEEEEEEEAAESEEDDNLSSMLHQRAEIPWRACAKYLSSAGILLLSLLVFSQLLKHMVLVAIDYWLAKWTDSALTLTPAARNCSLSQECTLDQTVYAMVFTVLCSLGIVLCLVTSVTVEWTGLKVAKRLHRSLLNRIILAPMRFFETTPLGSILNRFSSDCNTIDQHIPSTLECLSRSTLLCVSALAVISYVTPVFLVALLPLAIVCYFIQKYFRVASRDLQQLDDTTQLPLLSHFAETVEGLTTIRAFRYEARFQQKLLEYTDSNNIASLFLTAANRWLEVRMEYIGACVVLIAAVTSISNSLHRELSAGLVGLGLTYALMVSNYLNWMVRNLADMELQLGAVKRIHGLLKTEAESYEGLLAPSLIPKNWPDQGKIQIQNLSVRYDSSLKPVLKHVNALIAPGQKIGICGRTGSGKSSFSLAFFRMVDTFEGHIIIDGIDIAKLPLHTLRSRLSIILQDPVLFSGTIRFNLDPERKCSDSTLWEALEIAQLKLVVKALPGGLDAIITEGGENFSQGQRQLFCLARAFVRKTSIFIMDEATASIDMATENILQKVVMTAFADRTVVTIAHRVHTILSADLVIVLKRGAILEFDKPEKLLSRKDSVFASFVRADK

Compound	Emax [1]	EC50 [2]	IC50 [3]	EC50 [3]
COc1ccc2[nH]c(N3CCCCC3)nc2c1	52%	> 30 µM	–	–
OCCn1c(-c2ccc(F)cc2)cs/c1=N\c1ccc(F)cc1	105%	21 µM	18 µM	–
CC(=O)Nc1nc2ccccc2n1CCN1CCCC1	55%	> 30 µM	–	–
CC1=Nc2ccc(Cl)cc2S(=O)(=O)N1 [DIAZOXIDE]	–	–	–	20.3 µM
CC(C)NC1=NS(=O)(=O)c2cc(Cl)ccc2N1	100%	0.25 µM	0.94 µM	–
N#Cc1c(-c2ccccc2)c(-c2ccccc2)n[nH]c1=O	55%	> 30 µM	–	–
O=c1[nH]cnc2ncc(-c3ccccc3)nc12	84%	> 30 µM	–	–
COc1ccc2nc(C(F)(F)F)c(C#N)c(N)c2c1	160%	15 µM	25 µM	–
O=C(Nc1nccs1)c1c(O)c2cc(Cl)ccc2oc1=O	171%	> 30 µM	56 µM	–
NC(=O)c1ccccc1NS(=O)(=O)c1ccc(Cl)cc1	47%	> 30 µM	–	–
